Results reported in ChEMBL document CHEMBL3124823, “1,2,3-Triazole-containing derivatives of rupestonic acid: click-chemical synthesis and antiviral activities against influenza viruses” (Eur J Med Chem, 2014).
In brackets after ≈: the same amount, converted by molar mass.

Key:
Influenza B virus [1] = assay: Antiviral activity against Influenza B virus jifang/13/97 infected in MDCK cells assessed as inhibition of plaque formation after 3 to 4 days by crystal violet staining-based assay; type: functional, organism-based; conditions: jifang/13/97, MDCK
How it was run: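 Plaque reduction: MDCK monolayers in 12-well plates were PBS-washed and infected with influenza B in trypsin-free maintenance medium for 2 h at 37 °C, 5% CO2. Inoculum was removed and the cells washed three times. A 1.5% agarose/MEM overlay with trypsin (2 μg/ml) and drug was added. After 3-4 days, crystal violet (0.5%) plaque counts against no-drug wells gave IC50 by Reed & Muench. Ribavirin was the control.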

Influenza B virus [2] = assay: Ratio of ribavirin IC50 to compound IC50 for Influenza B virus jifang/13/97 infected in MDCK cells; type: functional
[3] = Selectivity index, ratio of TC50 for MDCK cells to IC50 for Influenza B virus jifang/13/97; type: toxicity, cell-based; conditions: dog, read-out: Selectivity Index
How it was run: (§1)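 Selectivity index = TC50 (MDCK, 48 h visual cytotoxicity) / IC50 from the 40 h CPE-inhibition assay for the given strain.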

Influenza B virus [4] = assay: Antiviral activity against Influenza B virus jifang/13/97 infected in MDCK cells assessed as inhibition of virus-induced cytopathicity after 40 hrs; type: functional, organism-based; conditions: jifang/13/97, MDCK
How it was run: (§2)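 CPE reduction in MDCK cells: cells grown 24 h at 37 °C, 5% CO2, then infected and held 2 h at 37 °C before the inoculum was removed. Threefold serial drug dilutions (8 levels from 20 mg/mL DMSO stocks) were added and incubated 40 h at 37 °C. CPE inhibition was scored against cell and virus controls to give IC50. Ribavirin and oseltamivir were the controls.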

Influenza A virus [5] = assay: Antiviral activity against Influenza A virus A/hanfang/359/95(H3N2) infected in MDCK cells assessed as inhibition of virus-induced cytopathicity after 40 hrs; type: functional, organism-based; how it was run: as §2
Influenza A virus [6] = assay: Antiviral activity against Influenza A virus (A/FM/1/1947(H1N1)) infected in MDCK cells assessed as inhibition of virus-induced cytopathicity after 40 hrs; type: functional, organism-based; conditions: A/Fort Monmouth/1/1947(H1N1); how it was run: as §2
[7] = Cytotoxicity against MDCK cells after 48 hrs; type: cell-based, Canis lupus familiaris; conditions: dog, read-out: TC50
How it was run: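 MDCK cells seeded at 25000 per well and cultured 24 h at 37 °C, 5% CO2. Threefold dilutions were added to the monolayer and culture continued 48 h. Cytopathic changes were recorded by observation, and TC50 was calculated by the Reed & Muench method.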

[8] = Selectivity index, ratio of TC50 for MDCK cells to IC50 for Influenza A virus (A/FM/1/1947(H1N1)); type: toxicity, cell-based; conditions: dog, read-out: Selectivity Index; how it was run: as §1
[9] = Selectivity index, ratio of TC50 for MDCK cells to IC50 for Influenza A virus A/hanfang/359/95(H3N2); type: toxicity, cell-based; conditions: dog, read-out: Selectivity Index; how it was run: as §1
[10] = Selectivity index, ratio of TC50 for MDCK cells to IC50 for Influenza A virus (A/Tianjinjinnan/15/2009/H1N1); type: toxicity, cell-based; conditions: dog, read-out: Selectivity Index; how it was run: as §1

With `C=C(C(=O)NCc1cn(Cc2ccc(F)cc2)nn1)[C@@H]1CC[C@H](C)[C@@H]2CC(=O)C(C)=C2C1` the IC50 (Influenza B virus [1]) was 0.73 mg/L (≈ 1.67 µM), the “Ratio IC50” value (Influenza B virus [2]) was over 4 and the selectivity ratio [3] was 43.8. For the same compound, the IC50 (Influenza B virus [4]) was 3.92 mg/L (≈ 8.98 µM), the IC50 (Influenza A virus [5]) was over 66.7 mg/L and the IC50 (Influenza A virus [6]) was at least 66.7 mg/L. For the same compound, the CC50 at 48 h [7] was 116 mg/L (≈ 265 µM).

For `C=C(C(=O)OCc1cn(Cc2cccc(Cl)c2)nn1)[C@@H]1CC[C@H](C)[C@@H]2CC(=O)C(C)=C2C1`, the selectivity ratio [3] was 2.1, the IC50 (Influenza B virus [4]) was 66.7 mg/L (≈ 147 µM) and the IC50 (Influenza A virus [5]) was over 66.7 mg/L. For the same compound, the IC50 (Influenza A virus [6]) was at least 66.7 mg/L and the CC50 at 48 h [7] was 139 mg/L (≈ 305 µM).

With `C=C(C(=O)OCc1cn(Cc2ccc(Cl)cc2)nn1)[C@@H]1CC[C@H](C)[C@@H]2CC(=O)C(C)=C2C1` the selectivity ratio [3] was 5.2, the IC50 (Influenza B virus [4]) was 12.8 mg/L (≈ 28.3 µM) and the IC50 (Influenza A virus [5]) was over 22.2 mg/L. The IC50 (Influenza A virus [6]) was over 22.2 mg/L and the CC50 at 48 h [7] was 66.7 mg/L (≈ 147 µM).

With `C=C(C(=O)OCc1cn(Cc2ccccc2F)nn1)[C@@H]1CC[C@H](C)[C@@H]2CC(=O)C(C)=C2C1` the IC50 (Influenza B virus [1]) was 0.91 mg/L (≈ 2.08 µM), the “Ratio IC50” value (Influenza B virus [2]) was over 4 and the selectivity ratio [3] was 29.7. The IC50 (Influenza B virus [4]) was 2.26 mg/L (≈ 5.17 µM), the IC50 (Influenza A virus [5]) was over 22.2 mg/L and the IC50 (Influenza A virus [6]) was over 22.2 mg/L. The CC50 at 48 h [7] was 66.7 mg/L (≈ 152 µM).

`C=C(C(=O)OCc1cn(Cc2cccc(F)c2)nn1)[C@@H]1CC[C@H](C)[C@@H]2CC(=O)C(C)=C2C1` showed a selectivity ratio [3] of at least 4.3, an IC50 (Influenza B virus [4]) of at least 22.2 mg/L and an IC50 (Influenza A virus [5]) of over 22.2 mg/L. For the same compound, the IC50 (Influenza A virus [6]) was over 22.2 mg/L and the CC50 at 48 h [7] was 96.2 mg/L (≈ 220 µM).

Work on `C=C(C(=O)OCc1cn(Cc2ccc(F)cc2)nn1)[C@@H]1CC[C@H](C)[C@@H]2CC(=O)C(C)=C2C1` yielded a selectivity ratio [3] of 9.1, an IC50 (Influenza B virus [4]) of 8.98 mg/L (≈ 20.5 µM) and an IC50 (Influenza A virus [5]) of over 22.2 mg/L. It also gave an IC50 (Influenza A virus [6]) of over 22.2 mg/L and a CC50 at 48 h [7] of 66.7 mg/L (≈ 152 µM).

For `C=C(C(=O)OCc1cn(Cc2ccc(Cl)c(Cl)c2)nn1)[C@@H]1CC[C@H](C)[C@@H]2CC(=O)C(C)=C2C1`, the IC50 (Influenza B virus [4]) was over 7.41 mg/L, the IC50 (Influenza A virus [5]) was over 7.41 mg/L and the IC50 (Influenza A virus [6]) was over 7.41 mg/L. The CC50 at 48 h [7] was 22.2 mg/L (≈ 45.5 µM).

With `C=C(C(=O)OCc1cn(C2C=CCCC2)nn1)[C@@H]1CC[C@H](C)[C@@H]2CC(=O)C(C)=C2C1` (some centres undefined) the IC50 (Influenza B virus [1]) was 3.28 mg/L (≈ 8.01 µM), the selectivity ratio [3] was at least 4.3 and the IC50 (Influenza B virus [4]) was at least 5.14 mg/L. It also gave an IC50 (Influenza A virus [5]) of over 7.41 mg/L, a selectivity ratio [8] of 8 and an IC50 (Influenza A virus [6]) of 2.82 mg/L (≈ 6.89 µM). It also gave a CC50 at 48 h [7] of 22.2 mg/L (≈ 54.3 µM).

With `C=C(C(=O)OCc1cn(C2CCCCC2)nn1)[C@@H]1CC[C@H](C)[C@@H]2CC(=O)C(C)=C2C1` the selectivity ratio [3] was 6.5, the IC50 (Influenza B virus [4]) was 18.5 mg/L (≈ 45 µM) and the selectivity ratio [9] was at least 1.73. For the same compound, the IC50 (Influenza A virus [5]) was at least 66.7 mg/L, the selectivity ratio [10] was 1.98 and the selectivity ratio [8] was 1.73. The IC50 (Influenza A virus [6]) was 66.7 mg/L (≈ 162 µM) and the CC50 at 48 h [7] was 115 mg/L (≈ 281 µM).

`C=C(C(=O)NCc1cn(Cc2ccccc2C)nn1)[C@@H]1CC[C@H](C)[C@@H]2CC(=O)C(C)=C2C1` gave a selectivity ratio [3] of 4.55, an IC50 (Influenza B virus [4]) of 15 mg/L (≈ 34.7 µM) and an IC50 (Influenza A virus [5]) of over 22.2 mg/L. It also gave an IC50 (Influenza A virus [6]) of over 22.2 mg/L and a CC50 at 48 h [7] of 66.7 mg/L (≈ 154 µM).

`C=C(C(=O)NCc1cn(Cc2cccc(C)c2)nn1)[C@@H]1CC[C@H](C)[C@@H]2CC(=O)C(C)=C2C1` showed a selectivity ratio [3] of 5.7, an IC50 (Influenza B virus [4]) of 11.8 mg/L (≈ 27.2 µM) and an IC50 (Influenza A virus [5]) of over 22.2 mg/L. The IC50 (Influenza A virus [6]) was over 22.2 mg/L and the CC50 at 48 h [7] was 66.7 mg/L (≈ 154 µM).

`C=C(C(=O)NCc1cn(Cc2ccc(C)cc2)nn1)[C@@H]1CC[C@H](C)[C@@H]2CC(=O)C(C)=C2C1` gave a selectivity ratio [3] of 8.25, an IC50 (Influenza B virus [4]) of 11.8 mg/L (≈ 27.2 µM) and an IC50 (Influenza A virus [5]) of over 22.2 mg/L. It also gave a selectivity ratio [8] of 5.91, an IC50 (Influenza A virus [6]) of 17.5 mg/L (≈ 40.5 µM) and a CC50 at 48 h [7] of 96.2 mg/L (≈ 222 µM).

Compound `C=C(C(=O)NCc1cn(Cc2ccccc2)nn1)[C@@H]1CC[C@H](C)[C@@H]2CC(=O)C(C)=C2C1` has a selectivity ratio [3] of 12.2, an IC50 (Influenza B virus [4]) of 11.3 mg/L (≈ 27 µM) and an IC50 (Influenza A virus [5]) of over 22.2 mg/L. It also gave a selectivity ratio [8] of 5.58, an IC50 (Influenza A virus [6]) of 17.2 mg/L (≈ 41.2 µM) and a CC50 at 48 h [7] of 96.2 mg/L (≈ 230 µM).

In the case of `C=C(C(=O)NCc1cn(Cc2cccc(OC)c2)nn1)[C@@H]1CC[C@H](C)[C@@H]2CC(=O)C(C)=C2C1`, the selectivity ratio [3] is reported as 3.45, the IC50 (Influenza B virus [4]) is reported as 19.7 mg/L (≈ 44 µM) and the IC50 (Influenza A virus [5]) is reported as over 22.2 mg/L. It also gave a selectivity ratio [8] of 5.2, an IC50 (Influenza A virus [6]) of 12.8 mg/L (≈ 28.6 µM) and a CC50 at 48 h [7] of 66.7 mg/L (≈ 149 µM).

Compound `C=C(C(=O)NCc1cn(Cc2ccc(OC)cc2)nn1)[C@@H]1CC[C@H](C)[C@@H]2CC(=O)C(C)=C2C1` has a selectivity ratio [3] of 8.25, an IC50 (Influenza B virus [4]) of 11.8 mg/L (≈ 26.2 µM) and an IC50 (Influenza A virus [5]) of over 22.2 mg/L. For the same compound, the selectivity ratio [8] was 10.5, the IC50 (Influenza A virus [6]) was 14 mg/L (≈ 31.2 µM) and the CC50 at 48 h [7] was 96.2 mg/L (≈ 214 µM).

With `C=C(C(=O)NCc1cn(Cc2ccccc2Cl)nn1)[C@@H]1CC[C@H](C)[C@@H]2CC(=O)C(C)=C2C1` the IC50 (Influenza B virus [1]) was 0.21 mg/L (≈ 0.464 µM), the “Ratio IC50” value (Influenza B virus [2]) was over 4 and the selectivity ratio [3] was 22.5. For the same compound, the IC50 (Influenza B virus [4]) was 1.71 mg/L (≈ 3.77 µM), the IC50 (Influenza A virus [5]) was over 7.41 mg/L and the IC50 (Influenza A virus [6]) was over 7.41 mg/L. It also gave a CC50 at 48 h [7] of 38.5 mg/L (≈ 85 µM).
